High-throughput results from PubChem BioAssay.
Shown are actives, neighbours in structure and some others; about 5.8% of the full set was active somewhere.
Pf_Dd2_growth: P. falciparum Dd2 growth inhibition; 94,000 tested, 2.3% active; activity change, % at 10 µM; AID 1159554; SYBR Green, 72 h; hits give low values; in the data active means activity change below about -80%; inconclusive means no clear call, values can overlap the other calls
IDH1_mut_inh: IDH1 R132H (human) inhibition; 70,000 tested, 0.18% active; AID 624101; IDH1 R132H reductase, diaphorase/resazurin fluorescence, 60 min; inhibition, % at 10 µM; O75874; in the data active means inhibition above about 34%; inconclusive means no clear call, values can overlap the other calls; inactive means below about 11%
Target sequence (O75874 whole entry R132H): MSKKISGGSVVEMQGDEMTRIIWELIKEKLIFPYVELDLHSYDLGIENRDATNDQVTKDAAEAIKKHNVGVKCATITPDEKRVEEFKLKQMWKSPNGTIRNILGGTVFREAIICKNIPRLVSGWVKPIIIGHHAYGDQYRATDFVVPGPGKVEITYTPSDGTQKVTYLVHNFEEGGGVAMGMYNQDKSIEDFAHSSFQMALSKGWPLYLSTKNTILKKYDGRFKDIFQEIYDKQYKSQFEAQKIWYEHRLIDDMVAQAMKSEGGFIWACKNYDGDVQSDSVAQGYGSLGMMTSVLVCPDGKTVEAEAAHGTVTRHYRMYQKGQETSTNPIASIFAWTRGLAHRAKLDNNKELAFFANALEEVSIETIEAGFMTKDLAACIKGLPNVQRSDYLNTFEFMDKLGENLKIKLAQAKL
KDM4C_inh: blocks human GASC-1 (KDM4C) demethylase activity. Q9H3R0. GST-KDM4C 2-372, H3K9me3 peptide, LANCE TR-FRET. inhibition, % at 12.5 µM. 96,000 tested, 0.15% active. AID 720574;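 active means mean replicate inhibition above about 25%, with at least 55% of replicates also reaching it, limit read from the data, passing the limit was not always enough; inconclusive means only one of those two conditions met; inactive means neither condition met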
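Compound: one test concentration per compound; Material: GST-GASC-1 enzyme fragment 2-372; Amount: GASC-1 enzyme at 10 nM final in reaction; Also added: H3K9me3 peptide substrate, Fe(II), 2-oxoglutarate; Technique: LANCE TR-FRET; Times: 30 min demethylation and 1 h detection at room temperature.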
T_cruzi_growth-1: blocks T. cruzi growth in NIH3T3 culture. AID 624255. 77,000 tested, 5.9% active. inhibition, % at 8.34 µM. T. cruzi beta-gal in NIH3T3, GalScreen luminescence, 90 h;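 active means mean inhibition above about 93%, with at least 55% of replicates each passing it, limit read from the data, passing the limit was not always enough; inconclusive means only one of those two conditions holds; inactive means neither condition holds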
T_cruzi_growth-2: Trypanosoma cruzi proliferation inhibition; inhibition, % at 8.35 µM; AID 651739; T. cruzi beta-gal in NIH3T3, GalScreen luminescence, 90 h; shares compounds with T_cruzi_growth-1; 5,600 tested, 72% active;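 active means mean replicate inhibition above about 95% and at least 55% of replicates individually reaching it, limit read from the data; inconclusive means only one of the two criteria is met; inactive means neither criterion is met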
T_cruzi_growth-3: inhibitors of T. cruzi proliferation. 5,600 tested, 21% active. T. cruzi beta-gal in NIH3T3, GalScreen luminescence, 90 h. AID 651740. inhibition, % at 2.09 µM. shares compounds with T_cruzi_growth-1;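 active means mean inhibition above about 95%, with at least 55% of replicates also reaching it, limit read from the data; inconclusive means meets just one of the two conditions; inactive means meets neither condition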
NIH3T3_tox: cytotoxicity in mouse NIH/3T3 fibroblasts; shares compounds with T_cruzi_growth-1; NIH/3T3 viability, CellTiter-Glo ATP luminescence, 90 h; 5,600 tested, 14% active; cytotoxicity (signal decrease), % at 8.35 µM; AID 651742;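 active means mean signal decrease across replicates above about 35% based on untreated-well scatter, with enough replicates individually passing, limit read from the data; inconclusive means no rule stated though some were filed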
NIH3T3_tox_2: kills mouse NIH/3T3 fibroblasts; inhibition, % at 24.9 µM; NIH/3T3 viability, CellTiter-Glo ATP luminescence, 90 h; 5,600 tested, 56% active; AID 651744; shares compounds with T_cruzi_growth-1;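 active means mean loss of cell viability signal at or above a set limit, and enough replicates individually reaching it; inconclusive means meets only the mean limit or only the replicate share; inactive means meets neither condition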
A number is an active result; - = inactive; ? = inconclusive; . = no result shown; ! = not confirmed by another sample.

SMILES Pf_Dd2_growth IDH1_mut_inh KDM4C_inh T_cruzi_growth-1 T_cruzi_growth-2 T_cruzi_growth-3 NIH3T3_tox NIH3T3_tox_2
CC(C)NC(=O)N(C)C[C@H]1Oc2c(NC(=O)Nc3ccc(C(F)(F)F)cc3)cccc2C(=O)N([C@@H](C)CO)C[C@@H]1C - . - ? - - - 56.5
C[C@@H]1CCCCO[C@@H](CN(C)C(=O)Nc2ccc(F)cc2)[C@H](C)CN([C@@H](C)CO)C(=O)c2cc(NC(=O)Nc3ccc(C(F)(F)F)cc3)ccc2O1 - . - 95 105 104 - -
CN(C)CC(=O)N1[C@H](C(=O)NC2CCC2)[C@@H](CO)[C@@H]2Cn3c(ccc(-c4cccc(F)c4)c3=O)[C@@H]21 - . - - . . . .
COc1ccccc1NC(=O)N[C@@H]1CC[C@H](CCn2cc(C3(O)CCCC3)nn2)O[C@H]1CO - - - - . . . .
CCCC#Cc1ccc([C@@H]2[C@@H](CO)N3CCCCN(S(=O)(=O)CC)C[C@@H]23)cc1 - . - 102 - - - 35
CC(=O)N1CCCCN2[C@H](CO)[C@@H](c3ccc(-c4ccc(C)cc4)cc3)[C@@H]2C1 - . - 102 - - 41 28
CCN1[C@@H]2c3ccc(C4=CCCCC4)c(=O)n3C[C@@H]2[C@@H](CO)[C@@H]1C(=O)OC - . - 97 - - - -
COc1ccc(CNC(=O)C[C@H]2C[C@H]3c4cc(N(C)C)ccc4O[C@H]3[C@H](CO)O2)cc1 - - - - . . . .
O=C(Cc1ccccn1)NCC[C@H]1CC[C@H](NC(=O)Nc2ccccc2)[C@H](CO)O1 - - - - . . . .
COc1ccc(CNC(=O)C[C@H]2CC[C@H](NC(=O)c3ccc4c(c3)OCO4)[C@H](CO)O2)cc1 - - - - . . . .
COc1ccc2c3c(n(C)c2c1)[C@H](CO)N(Cc1cc(F)ccc1F)CC31CCN(C(C)=O)CC1 - . - . . . . .
COc1ccccc1C#Cc1ccc([C@H]2[C@H]3CN(S(C)(=O)=O)CCCCN3[C@H]2CO)cc1 - . - - . . . .
CC(C)CC#Cc1ccc2c(c1)O[C@@H](CN(C)C(=O)c1ccncc1)[C@@H](C)CN([C@H](C)CO)S2(=O)=O - - - 103.8 106.6 - - 71.0
Cc1ccc(S(=O)(=O)Nc2ccc3c(c2)C(=O)N([C@@H](C)CO)C[C@@H](C)[C@H](CN(C)C(=O)Nc2ccc(C(F)(F)F)cc2)OCCCC[C@@H](C)O3)cc1 - - - 100 102 113 - 36
O=C([C@@H]1[C@@H](CO)[C@@H]2Cn3c(ccc(C4=CCCCC4)c3=O)[C@H]1N2)N1CCC(Cc2ccccc2)CC1 - . - 100.4 - - - -
O=C(C[C@@H]1C=C[C@@H](NC(=O)c2ccc(F)cc2)[C@H](CO)O1)NCCc1ccccc1 - - - - . . . .
COCC(=O)N(C)C[C@H]1Oc2ncc(-c3cccc(OC)c3)cc2C(=O)N([C@@H](C)CO)C[C@H]1C - - - - . . . .
CCC(=O)N1CCC2(CC1)CN(C(C)=O)[C@@H](CO)c1[nH]c3cc(OC)ccc3c12 - . - . . . . .
CC(C)CC#Cc1ccc2c(c1)O[C@@H](CN(C)C(=O)Cc1ccncc1)[C@H](C)CN([C@@H](C)CO)S2(=O)=O -82 - - 100 99 - - -
COc1ccccc1-c1ccc2c(c1)[C@@H]1[C@@H](CCN1C(=O)C1CC1)[C@H](CO)N2 - . - ? 106.7 ? - -
C[C@@H]1CCCCO[C@H](CN(C)C(=O)Nc2ccc3c(c2)OCO3)[C@H](C)CN([C@@H](C)CO)C(=O)c2cc(NC(=O)Cc3ccccc3)ccc2O1 - - - ? ? - - -
O=C(C[C@H]1CC[C@@H]2[C@H](COC[C@H](O)CN2C(=O)Nc2ccc(Cl)c(Cl)c2)O1)NCc1ccc(Cl)cc1 - . - 111 108 - ? 89
C[C@@H]1CN([C@H](C)CO)C(=O)c2cc(-c3ccncc3)cnc2O[C@@H]1CN(C)C(=O)c1ccc(F)cc1 - . - - . . . .
C[C@@H]1CCCCO[C@@H](CN(C)C(=O)c2ccccc2)[C@H](C)CN([C@H](C)CO)C(=O)c2cc(NS(=O)(=O)c3ccc(Cl)cc3)ccc2O1 - . - 98.0 111.3 - - -
CC(C)CC#Cc1ccc2c(c1)O[C@H](CN(C)C(=O)Cc1ccccc1)[C@@H](C)CN([C@@H](C)CO)S2(=O)=O - - - 127 104 111 - 104
SMILES Pf_Dd2_growth IDH1_mut_inh KDM4C_inh T_cruzi_growth-1 T_cruzi_growth-2 T_cruzi_growth-3 NIH3T3_tox NIH3T3_tox_2
CC(=O)N(C)C[C@H]1Oc2cc(C3=CCCCC3)ccc2S(=O)(=O)N([C@H](C)CO)C[C@H]1C - - - - . . . .
O=C(Nc1ccc(Cl)cc1)N[C@@H]1CC[C@@H](CCn2cc(-c3ccccc3F)nn2)O[C@H]1CO - - - 105.4 104.2 - - -
C[C@H](CO)N1C[C@H](C)[C@@H](CN(C)C(=O)NC2CCCCC2)Oc2ncc(C#CCN(C)C)cc2C1=O - - - - . . . .
COc1cccc(C#Cc2ccc([C@@H]3[C@H](C#N)N(C(=O)C4CCC4)[C@H]3CO)cc2)c1 - . - - . . . .
C[C@H](CO)N1C[C@H](C)[C@H](CN(C)Cc2ccc(Oc3ccccc3)cc2)Oc2ccc(NC(=O)Cc3ccccc3)cc2C1=O - - - ? - - - 101.7
COCC#Cc1ccc2c(c1)O[C@@H](CN(C)C(=O)C1CCC1)[C@H](C)CN([C@H](C)CO)S2(=O)=O - . - - . . . .
C[C@@H]1CN([C@H](C)CO)C(=O)c2cc(-c3ccc(F)cc3)cnc2O[C@@H]1CN(C)C(=O)NC1CCCC1 - - - - . . . .
C[C@H](CO)N1C[C@H](C)[C@H](CN(C)Cc2ccc(-c3ccccc3)cc2)Oc2ccc(NC(=O)Nc3ccc4c(c3)OCO4)cc2CC1=O - - - - . . . .
C[C@@H]1CCCCO[C@H](CN(C)Cc2ccc(C(F)(F)F)cc2)[C@@H](C)CN([C@H](C)CO)C(=O)c2cc(NS(=O)(=O)c3cccs3)ccc2O1 - . - - . . . .
